This is an account of results in ChEMBL document CHEMBL1128684, “The serotonin 5-HT4 receptor. 2. Structure-activity studies of the indole carbazimidamide class of agonists” (J Med Chem, 1995).

For assay [1], the target named is 5-hydroxytryptamine receptor 4 (Cavia porcellus) (UniProt O70528). The experiment in a line: Relative efficacy compared to serotonin(1) in 5-hydroxytryptamine 4 assay. Format: functional. Put shortly:
(§1)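 Longitudinal muscle strips of guinea pig ileum kept in tyrode solution with 0.1 μM methylsergide. Twitch contractions (2–3 s) evoked through platinum electrodes by square-wave pulses at 0.1 Hz and 2 ms duration. Once a stable submaximal response was reached, noncumulative concentration–response curves were built for the agonists.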

The target is the same in assay [2]. As to the kind of experiment: 5-hydroxytryptamine 4 receptor agonistic activity was measured by twitch response enhancing activity in electrically stimulated guinea pig ileum preparation. Format: functional, tissue-based. Put shortly: as §1
In assay [3] the target is T1, 5-hydroxytryptamine receptor 2A (Rattus norvegicus, UniProt P14842). The experiment in a line: (§2) Agonistic activity against 5-hydroxytryptamine 2A receptor in rat cortex using [3H]ketanserin. It is filed as tissue-based. The essentials: (§3)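 Binding to rat cortex. Table footnote lists [3H]ketanserin as the radioligand.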
The target of assay [4] is T1, 5-hydroxytryptamine receptor 2A. Described as §2. It is filed as functional, tissue-based.
For assay [5], the target named is Serotonin 3 (5-HT3) receptor. The experiment in a line: Antagonistic activity against 5-hydroxytryptamine 3 receptor in guinea pig ileum assay.
Assay [6] deals with T1, 5-hydroxytryptamine receptor 2A. As to the kind of experiment: Agonistic activity against 5-hydroxytryptamine 2A receptor in rat cortex using [3H]-ketanserin. It is filed as tissue-based. The essentials: as §3

Bounds are passed on as bounds.

T1 sequence (P14842 whole entry): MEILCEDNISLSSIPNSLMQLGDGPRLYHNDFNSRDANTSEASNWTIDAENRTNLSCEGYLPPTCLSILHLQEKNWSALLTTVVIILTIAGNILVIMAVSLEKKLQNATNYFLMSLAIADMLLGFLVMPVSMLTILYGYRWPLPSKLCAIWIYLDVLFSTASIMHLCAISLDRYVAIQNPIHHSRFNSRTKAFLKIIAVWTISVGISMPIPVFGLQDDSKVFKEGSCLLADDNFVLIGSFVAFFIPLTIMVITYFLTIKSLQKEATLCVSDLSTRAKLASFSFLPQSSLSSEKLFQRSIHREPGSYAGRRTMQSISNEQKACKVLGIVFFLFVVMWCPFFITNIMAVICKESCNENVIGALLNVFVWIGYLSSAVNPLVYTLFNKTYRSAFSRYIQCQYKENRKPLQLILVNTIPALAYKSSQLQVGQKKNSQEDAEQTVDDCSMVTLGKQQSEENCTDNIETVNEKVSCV
Chain of 5-hydroxytryptamine receptor 4 (Cavia porcellus) (O70528 whole entry): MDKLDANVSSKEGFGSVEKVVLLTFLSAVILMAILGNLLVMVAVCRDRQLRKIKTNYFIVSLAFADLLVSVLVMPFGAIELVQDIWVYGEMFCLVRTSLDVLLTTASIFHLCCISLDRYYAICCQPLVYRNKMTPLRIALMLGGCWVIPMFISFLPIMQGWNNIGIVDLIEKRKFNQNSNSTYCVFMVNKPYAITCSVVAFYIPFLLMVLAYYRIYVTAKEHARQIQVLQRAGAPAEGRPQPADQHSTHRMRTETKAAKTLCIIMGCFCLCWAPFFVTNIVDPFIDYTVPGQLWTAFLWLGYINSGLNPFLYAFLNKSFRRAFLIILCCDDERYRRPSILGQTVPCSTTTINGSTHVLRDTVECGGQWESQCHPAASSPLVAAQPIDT

As to `CN1CCN=C1N/N=C/c1c[nH]c2ccc(O)cc12`, in assay [1], the Relative efficacy stood at 0. Moreover, the pD2 in assay [2] is under 4.
The molecule `CCCCC/N=C(/N)N/N=C/c1c[nH]c2ccc(OCCO)cc12` returned a Relative efficacy in assay [1] of 1. The pD2 in assay [2] came out at 7.4.
What is called Ki is the equilibrium dissociation constant of an inhibitor or competing ligand from its target. As to `CCCCCCCN(C)C(=N)N/N=C/c1c[nH]c2ccc(O)cc12`, the Relative efficacy in assay [1] came out at 1.6. Besides, in assay [2], the pD2 is 8. For the same molecule, the inhibition constant (Ki) in assay [3] is 2340 nM.
As for `N/C(=N/N=C/c1c[nH]c2ccc(O)cc12)NCCCc1ccccc1`, the Relative efficacy in assay [1] came to 0.4. In addition, the pD2 in assay [2] was 8.5.
As for `N/C(=N/N=C/c1c[nH]c2ccc(O)cc12)NCCc1ccccc1Cl`, the Relative efficacy in assay [1] turned out to be 0.5. Besides, the pD2 in assay [2] was found to be 8.5.
The like results for `CCCCC/N=C(/N)N/N=C/c1c[nH]c2ccccc12` were, in that order, 0.1 and under 6.
Turning to `CCCCC/N=C(/N)N/N=C/c1c[nH]c2ccc(OCCC(C)C)cc12`, the Relative efficacy in assay [1] was 0.8. Moreover, the pD2 in assay [2] worked out at 5.9.
For `N/C(=N/N=C/c1c[nH]c2ccc(O)cc12)NCCCO` the same measures were 0.7 and 7.7.
As to `N/C(=N/N=C/c1c[nH]c2ccc(O)cc12)NCCc1ccccc1`, the Relative efficacy in assay [1] was found to be 1. In addition, in assay [2], the pD2 stood at 9.1.
A word on the pA2: it is the negative logarithm of the molar antagonist concentration that doubles the agonist concentration needed for the same response. A high value points to higher antagonist potency. For the molecule `Cl.N=C(N)N/N=C/c1c[nH]c2ccc(O)cc12`, the affinity in assay [4] corresponds to a Ki of 240 nM. The molecule also showed a pA2 in assay [5] of under 5. This molecule also registered a Relative efficacy in assay [1] of 1.5. In addition, the pD2 in assay [2] was found to be 8.8.
As to `CCCCC/N=C(/N)N/N=C/c1c[nH]c2ccc(OCc3ccccc3)cc12`, in assay [1], the Relative efficacy was 1.8. Further, the pD2 in assay [2] is under 6.
For `Oc1ccc2[nH]cc(/C=N/NC3=NCCC3)c2c1` the same measures were 1 and 7.1.
For `CCCCC/N=C(/N)N/N=C/c1c[nH]c2ccc(OCC(=O)N(C)C)cc12` the same measures were 1.4 and 7.3.
For `CCCCCCCCNC(=N)N/N=C/c1c[nH]c2ccc(O)cc12` the same measures were 0 and under 4.
`CCCCC/N=C(/N)N/N=C/c1c[nH]c2ccc(OCCOC)cc12` came in with a Relative efficacy in assay [1] of 0.7. The pD2 in assay [2] stood at 6.6.
The like results for `N/C(=N/C(=O)NC1CCCCC1)N/N=C/c1c[nH]c2ccc(O)cc12` were, in that order, 0.5 and 8.5.
For `CCCCC/N=C(/N)N/N=C/c1csc2ccc(O)cc12`, in assay [2], the pD2 is under 7.
For `CCCCC/N=C(/N)N/N=C/c1c[nH]c2ccc(N)cc12`, the Relative efficacy in assay [1] is 1.6. For the same molecule, the pD2 in assay [2] worked out at 7.6.
For `CCCCC/N=C(/N)N/N=C/c1c[nH]c2ccc(OC(=O)N(C)C)cc12` the same measures were 0.7 and under 7.
For `CCCCC/N=C(/N)N/N=C/c1c[nH]c2ccc(NS(C)(=O)=O)cc12` the same measures were 0 and under 4.
For `Oc1ccc2[nH]cc(/C=N/Nc3ccccn3)c2c1` the same measures were 0.8 and 6.1.
In assay [1], `CCCCC/N=C(/N)N/N=C/c1[nH]nc2ccc(O)cc12` yielded a Relative efficacy of 0. For the same molecule, the pD2 in assay [2] was under 4.
The like results for `COc1cccc(CCNC(=N)N/N=C/c2c[nH]c3ccc(O)cc23)c1` were, in that order, 0.5 and 8.9.
Turning to `CCCCC/N=C(/N)N/N=C/c1c[nH]c2ccc(OCCN(C)C)cc12`, the Relative efficacy in assay [1] was 0.3. Further, the pD2 in assay [2] amounted to 7.6.
The like results for `CCCCC/N=C(/N)N/N=C/c1csc2ccc(OC)cc12` were, in that order, 0.5 and 6.1.
The molecule `CCCCCNC(=N)N/N=C/c1c[nH]c2ccc(O)cc12` came in with a pA2 in assay [5] of under 5. Also, in assay [1], the Relative efficacy amounted to 0.9. Besides, the pD2 in assay [2] was determined as 9.3. In assay [3], this molecule gave a Ki of 224 nM.
In the case of `Oc1ccc2[nH]cc(/C=N/Nc3ncc[nH]3)c2c1`, in assay [1], the Relative efficacy stood at 1. The pD2 in assay [2] was 8.2. Further, the Ki in assay [3] was 1620 nM.
`N/C(=N/N=C/c1c[nH]c2ccc(O)cc12)NCCc1ccc(Cl)cc1` yielded a Relative efficacy in assay [1] of 0.2. Moreover, the pD2 in assay [2] is 8.4.
For `CCCCCNC(=N)N/N=C/c1c[nH]c2ccc(OC)cc12` the same measures were 0.2 and 6.9.
The like results for `CCCCC/N=C(/N)N/N=C/c1c[nH]c2ccc(OCOC)cc12` were, in that order, 0.7 and 7.5.
The like results for `CCCC(=O)/N=C(/N)N/N=C/c1c[nH]c2ccc(O)cc12` were, in that order, 1 and 7.7.
On to `CCCCCN(C)C(=N)N/N=C/c1c[nH]c2ccc(O)cc12`, for which the Relative efficacy in assay [1] turned out to be 0.3. For the same molecule, in assay [2], the pD2 worked out at 7.7.
`CCCCC/N=C(/N)N/N=C/c1c[nH]c2ccc(O)nc12` registered a Relative efficacy in assay [1] of 0.9. For the same molecule, the pD2 in assay [2] was 7.8. Besides, in assay [3], the affinity corresponds to a Ki of 1350 nM.
In turn, `CCCCC/N=C(/N)N/N=C/c1c[nH]c2ccc(OC(=O)CCCCC)cc12` came in with a Relative efficacy in assay [1] of 0. In assay [2], the pD2 was under 4.
`CN(/N=C/c1c[nH]c2ccc(O)cc12)C(=N)N` displayed a Relative efficacy in assay [1] of 0.5. Also, the pD2 in assay [2] amounted to 5.8.
The like results for `CCCCC/N=C(/N)N/N=C/c1c[nH]c2ccc(OC(=O)c3ccccc3)cc12` were, in that order, 0.5 and 7.
For `N/C(=N/N=C/c1c[nH]c2ccc(O)cc12)NCCNC(=O)c1ccccc1` the same measures were 0.5 and 8.5.
For `CCCCC/N=C(/N)N/N=C/c1c[nH]c2ccc([Si](C)(C)C)cc12`, the pD2 in assay [2] is under 5.5.
As to `Cl.N/C(=N/N=C/c1c[nH]c2ccc(O)cc12)NCCc1ccc(Cl)c(Cl)c1`, the pA2 in assay [5] is under 5. For the same molecule, in assay [1], the Relative efficacy was 0.1. The pD2 in assay [2] is over 10. The molecule further gave a Ki in assay [6] of 191 nM.
In assay [1], `CCCCC/N=C(/N)N/N=C/c1c[nH]c2ccc(OC)nc12` showed a Relative efficacy of 1. Further, the pD2 in assay [2] turned out to be 7.1.
In turn, `CCCCC/N=C(/N)N/N=C/c1c[nH]c2ccc(OCC)cc12` returned a Relative efficacy in assay [1] of 0.1. Also, the pD2 in assay [2] is under 7.
For `CCCCC/N=C(/N)N/N=C/c1[nH]nc2ccc(OC)cc12` the same measures were 0 and under 4.
`Oc1ccc2[nH]cc(/C=N/NC3=NCCS3)c2c1` showed a Relative efficacy in assay [1] of 0.5. For the same molecule, the pD2 in assay [2] came to 6.5.
Molecule `CCCCC/N=C(/N)N/N=C/c1c[nH]c2ccc(OC(C)C)cc12` yielded a pA2 in assay [5] of under 5. This molecule registered a Relative efficacy in assay [1] of 0.5. Moreover, the pD2 in assay [2] is 6.8. This molecule showed an inhibition constant Ki in assay [6] of 2510 nM.
Turning to `Oc1ccc2[nH]cc(/C=N/NC3=NCCN3)c2c1`, in assay [1], the Relative efficacy came out at 0.7. In assay [2], the pD2 came to 7.3.
In turn, `CCCCC/N=C(/N)N/N=C/c1c[nH]c2ccc(OCC=C(C)C)cc12` came in with a pA2 in assay [5] of under 5. Moreover, in assay [1], the Relative efficacy was 2.2. Besides, the pD2 in assay [2] was 8.15. In assay [3], the affinity, expressed as Ki, was 6310 nM.
